Values after ≈ are worked out from the molar mass of the structure shown. Active and inactive are the calls of the source. The calls are words filed in the database; no cut-off is given here.
Experiments:
[1] = molecular target: T1, N-lysine methyltransferase SMYD2 (Homo sapiens, UniProt Q9NRG4); experiment: Inhibition of SMYD2 (unknown origin)
[2] = Solubility of compound in 0.1 M phosphate buffer at pH 7.4 at 25 degC after 24 hrs; type: physicochemical
In short: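 Solid sample shaken 24 h in 0.1 M phosphate buffer, pH 7.4, 25 °C.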

[3] = Unbound fraction in human plasma by equilibrium dialysis; type: ADME, cell-free
In short: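 Human plasma, compound added from DMSO stock; fraction unbound (fu%) by equilibrium dialysis.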

[4] = molecular target: T1, N-lysine methyltransferase SMYD2; experiment: Inhibition of SMYD2 (unknown origin) expressed in human U2OS cells assessed as reduction in monomethylated p53 levels incubated for 24 hrs by immunofluorescence assay; type: cell-based
In short: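 U2OS plated 8,000 cells/well, transfected (Fugene) with FLAG-tagged wild-type SMYD2 construct. Compound from DMSO in media (final DMSO 0.2%), 24 h. Cells PFA-fixed, stained with anti-FLAG (1:800), polyclonal anti-monomethyl p53 K370 peptide antibody (1:1000) and DAPI, then imaged. IC50 from fluorescent intensity per cell for methylation; DAPI count gave the cell-count IC50.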

[5] = Intrinsic clearance in human liver microsomes; type: ADME, Microsome; details: read-out: CLH
[6] = molecular target: T1, N-lysine methyltransferase SMYD2; experiment: Binding affinity to SMYD2 (unknown origin) by ITC assay
In short: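 Microcal ITC at 23 °C in 25 mM Tris pH 8.5, 50 mM NaCl, 2% DMSO. Cell held ~15 µM SMYD2; syringe 200 µM compound. Eight 4 µL injections gave a final compound:protein molar ratio of ~1.4:1.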

[7] = Distribution coefficient, logD of compound; type: physicochemical; details: octanol/water
[8] = Intrinsic clearance in human liver microsomes; details: read-out: CLH
[9] = molecular target: T1, N-lysine methyltransferase SMYD2; experiment: Ratio of IC50 for SMYD2 (unknown origin) to IC50 for inhibition of SMYD2 (unknown origin) expressed in human U2OS cells; type: cell-based
HCT-116 [10] = experiment: Antiproliferative activity against human HCT-116 cells contains wild-type p53 gene assessed as reduction in cell viability at 0.03 to 30 uM incubated for 72 hrs by Alamar blue based assay; type: functional; details: dose 0.03-30 µM
In short: (§1)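 Matched p53 wild-type/deficient pairs (HCT116 p53+/+ and p53-/-; RKO-neo and RKO-E6a) seeded in triplicate, attached overnight. Media replaced with DMSO control or compound media, 0.03 to 30 µM, 72 h. Viability read as fluorescence after AlamarBlue incubation. Triplicate in two separate experiments; mean ±SEM.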

HCT-116 [11] = experiment: Antiproliferative activity against human HCT-116 cells deficient in p53 gene assessed as reduction in cell viability at 0.03 to 30 uM incubated for 72 hrs by Alamar blue based assay; type: functional; details: dose 0.03-30 µM; in short: as §1
RKO = experiment: Antiproliferative activity against human RKO cells assessed as reduction in cell viability at 0.03 to 30 uM incubated for 72 hrs by Alamar blue based assay; type: functional; details: dose 0.03-30 µM; in short: as §1
RKOE6 = experiment: Antiproliferative activity against human RKOE6 cells assessed as reduction in cell viability at 0.03 to 30 uM incubated for 72 hrs by Alamar blue based assay; type: functional; details: dose 0.03-30 µM; in short: as §1

T1 sequence (Q9NRG4 whole entry): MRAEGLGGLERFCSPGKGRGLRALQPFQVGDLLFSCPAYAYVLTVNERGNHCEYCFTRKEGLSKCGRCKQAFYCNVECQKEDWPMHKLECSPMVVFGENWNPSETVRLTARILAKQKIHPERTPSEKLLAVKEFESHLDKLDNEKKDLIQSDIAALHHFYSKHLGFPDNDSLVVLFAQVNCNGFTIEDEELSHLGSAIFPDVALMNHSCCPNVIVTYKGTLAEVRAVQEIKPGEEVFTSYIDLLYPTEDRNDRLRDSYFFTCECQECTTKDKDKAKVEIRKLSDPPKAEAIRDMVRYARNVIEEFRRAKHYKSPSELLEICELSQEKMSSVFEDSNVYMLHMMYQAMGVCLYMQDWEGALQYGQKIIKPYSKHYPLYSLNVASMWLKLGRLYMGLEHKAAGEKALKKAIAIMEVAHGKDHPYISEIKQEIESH

SMILES	IC50 [1]	solubility at 24 h [2]	fraction unbound [3]	EC50 [4]	further results
O=C(NCCCN1CCCC1)c1cc(-c2ccccc2F)nc2[nH]ncc12	16.8 µM				
Cc1ccccc1-c1cc(C(=O)NCC(Cc2ccccc2)CN2CCCC2)c2cn[nH]c2n1 (configuration not stated)	3.6 µM				
Cc1ccccc1-c1cccc(C(=O)NCCCN2CCCC2)c1	17.4 µM				
N#Cc1cc(C(=O)NCCCN2CCCC2)cc(-c2ccccc2N2CCN(CCc3c[nH]c4ccccc34)CC2)c1	0.028 µM	396 µM (≈ 222 µg/mL)	0.038	0.27 µM	microsomal CLint [5]: 21 µL/min/mg
O=C(NCCCN1CCCC1)c1cccc(-c2ccccc2N2CCN(CCc3c[nH]c4ccccc34)CC2)c1	0.041 µM	246 µM (≈ 132 µg/mL)	0.033	3.46 µM	microsomal CLint [5]: 16 µL/min/mg
COc1cc(C(=O)NCCCN2CCCC2)cc(-c2ccccc2C)c1	22.1 µM				
O=C(NCCCN1CCCC1)c1ccnc(-c2ccccc2N2CCN(CCc3ccc(Cl)cc3)CC2)c1	0.305 µM	> 1000 µM	0.13	1.62 µM	
Cc1ccccc1-c1cc(C(=O)N2CCC(N3CCCCC3)CC2)c2cn[nH]c2n1	16.9 µM				
O=C(NCCCN1CCCC1)c1cccc(-c2ccccc2N2CCN(CCc3ccc(Cl)c(Cl)c3)CC2)c1	0.165 µM	34 µM (≈ 19.2 µg/mL)	< 0.01	3.23 µM	microsomal CLint [5]: 68 µL/min/mg
Cc1ccccc1-c1cc(C(=O)NCCCN2CCCC2)c2cn[nH]c2n1	5.6 µM	> 1000 µM	0.43		Kd [6]: 1.73 µM; logD [7]: 1.19; microsomal CLint [8]: 92 µL/min/mg
NCC1(C(=O)Nc2ccc(Cl)cc2)CCN(c2ncnc3[nH]nc(C4CC4)c23)CC1					Activity [6]: Active
CCc1ccccc1-c1cc(C(=O)NCCCN2CCCC2)c2cn[nH]c2n1	8.4 µM				
O=C(NCCCN1CCCC1)c1cncc(-c2ccccc2N2CCN(CCc3c[nH]c4ccccc34)CC2)c1	0.017 µM	858 µM (≈ 461 µg/mL)	0.17	1.02 µM	IC50 [4]: 2.43 µM; Ratio IC50 [9]: > 2; Activity (HCT-116 [10]): Active; Activity (HCT-116 [11]): Active; Activity (RKO): Active; Activity (RKOE6): Active
Cc1ccccc1-c1cc(C(=O)NCCCN(C)C)c2cn[nH]c2n1	> 61 µM				
Cc1ccccc1-c1cc(C(=O)NCCCN2CCCC2)ccn1	8.8 µM				
O=C(NCCCN1CCCC1)c1cc(-c2ccccc2N2CCN(CCc3ccc(Cl)c(Cl)c3)CC2)nc2[nH]ncc12	0.065 µM	174 µM (≈ 106 µg/mL)	< 0.01	0.549 µM	logD [7]: > 3.5; microsomal CLint [8]: > 300 µL/min/mg
COc1cc(C(=O)NCCCN2CCCC2)cc(-c2ccccc2C)n1	9.9 µM				
O=C(NCCCN1CCCC1)c1cc(-c2ccccc2Cl)nc2[nH]ncc12	8 µM				
CCOc1cccc(C(=O)NC2CC3(CCNCC3)c3ccccc32)c1 (configuration not stated)					Activity [6]: Active
COc1cccc(CNC2CCN(c3ccccc3-c3cncc(C(=O)NCCCN4CCCC4)c3)CC2)c1	0.039 µM	915 µM (≈ 483 µg/mL)	0.14	5.76 µM	logD [7]: 1.9; microsomal CLint [8]: 28 µL/min/mg
CNCCCNC(=O)c1cc(-c2ccccc2C)nc2[nH]ncc12	> 83 µM				
O=C(NCCCN1CCCC1)c1cccc(-c2ccccc2N2CCN(CCc3ccccc3)CC2)c1	0.339 µM	851 µM (≈ 423 µg/mL)	0.08	4.91 µM	microsomal CLint [5]: 30 µL/min/mg

SMILES	IC50 [1]	solubility at 24 h [2]	fraction unbound [3]	EC50 [4]	further results
Cc1ccccc1-c1cc(C(=O)NCCCN2CCCC2)c2c(C3CC3)n[nH]c2n1	13.3 µM				
COc1cccc(CCN2CCN(c3ccccc3-c3cc(C(=O)NCCCN4CCCC4)ccn3)CC2)c1	0.44 µM	> 1000 µM	0.41	1.22 µM	
O=C(NCCCN1CCCC1)c1ccnc(-c2ccccc2N2CCN(CCc3c[nH]c4ccccc34)CC2)c1	0.062 µM	923 µM (≈ 495 µg/mL)	0.34	5.61 µM	
COc1cccc(CCN2CCN(c3ccccc3-c3cccc(C(=O)NCCCN4CCCC4)c3)CC2)c1	0.273 µM	815 µM (≈ 429 µg/mL)	0.1	3.5 µM	microsomal CLint [5]: 36 µL/min/mg
CN(CCCN1CCCC1)C(=O)c1cc(-c2ccccc2Br)nc2[nH]ncc12	7.3 µM				
O=C(NCCCN1CCCC1)c1cncc(-c2ccccc2N2CCN(CCc3ccc(Cl)c(Cl)c3)CC2)c1	0.038 µM	393 µM (≈ 223 µg/mL)	0.011	0.45 µM	
O=C(NCCCN1CCCC1)c1cncc(-c2ccccc2OC2CN(CCc3ccc(Cl)c(Cl)c3)C2)c1	0.012 µM	> 1000 µM	0.11	> 24 µM	logD [7]: 2.4; microsomal CLint [8]: 33.5 µL/min/mg
CCn1cncc1CN1CCc2[nH]c(=O)cc(-c3ccc(Cl)cc3)c2C1					Activity [6]: Active
O=C(NCCCN1CCCC1)c1ccnc(-c2ccccc2N2CCN(CCc3ccc(Cl)c(Cl)c3)CC2)c1	0.12 µM	790 µM (≈ 448 µg/mL)	0.014	5.57 µM	
Cc1cccc(CCN2CCN(c3ccccc3-c3cccc(C(=O)NCCCN4CCCC4)c3)CC2)c1	0.211 µM	722 µM (≈ 369 µg/mL)	0.053	4.14 µM	microsomal CLint [5]: 35 µL/min/mg
Cc1ccccc1-c1cc(C(=O)NCC(O)CN2CCCC2)c2cn[nH]c2n1 (configuration not stated)	12.1 µM				
Cc1cccc(CCN2CCN(c3ccccc3-c3cc(C#N)cc(C(=O)NCCCN4CCCC4)c3)CC2)c1	0.031 µM	588 µM (≈ 315 µg/mL)	0.023	1.21 µM	microsomal CLint [5]: 43 µL/min/mg
Cc1ccccc1-c1cc(C(=O)NCCCN2CCCCC2)c2cn[nH]c2n1	13.5 µM				
Cc1ccccc1-c1cc(C(=O)NCCCN2CCCC2)c2c(C)n[nH]c2n1	8.9 µM				
COc1ccc(CCN2CCN(c3ccccc3-c3cc(C(=O)NCCCN4CCCC4)ccn3)CC2)cc1	1.05 µM	> 1000 µM	0.34	2.44 µM	
Cc1ccccc1-c1cc(C#N)cc(C(=O)NCCCN2CCCC2)c1	7.3 µM				
COc1ccccc1-c1cc(C(=O)NCCCN2CCCC2)c2cn[nH]c2n1	14.5 µM				
COc1cccc(CCN2CCN(c3ccccc3-c3cc(C#N)cc(C(=O)NCCCN4CCCC4)c3)CC2)c1	0.059 µM	602 µM (≈ 332 µg/mL)	0.073	2.69 µM	microsomal CLint [5]: 74 µL/min/mg
Cc1ccccc1-c1cc(C(=O)NCCCN2CCC(N3CCCCC3)CC2)c2cn[nH]c2n1	19.6 µM				
CNc1cc(C(=O)NCCCN2CCCC2)cc(-c2ccccc2C)n1	17.7 µM				
Cc1ccccc1-c1cc(C(=O)NCCCN2CCOCC2)c2cn[nH]c2n1	41.3 µM				
O=C(NCCCN1CCCC1)c1cccc(-c2ccccc2N2CCN(CCc3ccc(Cl)cc3)CC2)c1	0.114 µM	332 µM (≈ 176 µg/mL)	0.012	3.12 µM	microsomal CLint [5]: 30 µL/min/mg
